According to ChEMBL document CHEMBL5247671, “Design and Synthesis of Pyrazole-Based Macrocyclic Kinase Inhibitors Targeting BMPR2” (ACS Med Chem Lett, 2023):

Experiments:
[1] = target: Serine/threonine-protein kinase 24 (Homo sapiens) (UniProt Q9Y6E0); test: Inhibition of recombinant MST3 (unknown origin) at 10 uM by DSF assay relative to staurosporine
Method in brief: (§1)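 Differential scanning fluorimetry on an in-house panel of 90 recombinant kinases. Stabilization is read as the shift in melting temperature (ΔTm) relative to ligand-free protein. Staurosporine served as the positive control, and binding was also compared against its ΔTm.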

[2] = target: T1, MAP/microtubule affinity-regulating kinase 4 (Homo sapiens) (UniProt Q96L34); test: Binding affinity to recombinant MARK4 (unknown origin) assessed as change in melting temperature at 10 uM by DSF assay; method in brief: as §1
T1 sequence (whole entry): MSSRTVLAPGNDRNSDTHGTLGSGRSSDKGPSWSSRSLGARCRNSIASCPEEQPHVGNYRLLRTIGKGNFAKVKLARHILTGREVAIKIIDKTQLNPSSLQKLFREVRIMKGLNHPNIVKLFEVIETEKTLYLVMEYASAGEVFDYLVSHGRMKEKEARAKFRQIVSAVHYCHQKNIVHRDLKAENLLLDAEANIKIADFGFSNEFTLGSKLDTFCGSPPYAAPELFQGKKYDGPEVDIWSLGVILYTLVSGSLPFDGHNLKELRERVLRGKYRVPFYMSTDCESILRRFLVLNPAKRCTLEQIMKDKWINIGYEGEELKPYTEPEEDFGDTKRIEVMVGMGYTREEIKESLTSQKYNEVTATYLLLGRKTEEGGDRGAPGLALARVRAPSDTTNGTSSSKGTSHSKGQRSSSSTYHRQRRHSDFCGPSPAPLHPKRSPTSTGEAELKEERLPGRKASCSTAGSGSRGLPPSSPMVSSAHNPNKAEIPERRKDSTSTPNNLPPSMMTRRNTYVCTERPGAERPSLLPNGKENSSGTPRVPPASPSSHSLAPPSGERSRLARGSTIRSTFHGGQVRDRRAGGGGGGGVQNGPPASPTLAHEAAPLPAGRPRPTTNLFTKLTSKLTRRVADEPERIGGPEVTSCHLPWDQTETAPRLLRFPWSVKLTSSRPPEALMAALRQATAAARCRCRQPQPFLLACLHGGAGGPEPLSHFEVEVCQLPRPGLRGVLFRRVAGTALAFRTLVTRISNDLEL

[3] = system: T2, Receptor-type tyrosine-protein kinase FLT3 (Homo sapiens), P36888 [D835V]; test: Inhibition of FLT3 D835V mutant (unknown origin) at 1 uM by Kinomescan assay relative to staurosporine
T2 sequence (whole entry): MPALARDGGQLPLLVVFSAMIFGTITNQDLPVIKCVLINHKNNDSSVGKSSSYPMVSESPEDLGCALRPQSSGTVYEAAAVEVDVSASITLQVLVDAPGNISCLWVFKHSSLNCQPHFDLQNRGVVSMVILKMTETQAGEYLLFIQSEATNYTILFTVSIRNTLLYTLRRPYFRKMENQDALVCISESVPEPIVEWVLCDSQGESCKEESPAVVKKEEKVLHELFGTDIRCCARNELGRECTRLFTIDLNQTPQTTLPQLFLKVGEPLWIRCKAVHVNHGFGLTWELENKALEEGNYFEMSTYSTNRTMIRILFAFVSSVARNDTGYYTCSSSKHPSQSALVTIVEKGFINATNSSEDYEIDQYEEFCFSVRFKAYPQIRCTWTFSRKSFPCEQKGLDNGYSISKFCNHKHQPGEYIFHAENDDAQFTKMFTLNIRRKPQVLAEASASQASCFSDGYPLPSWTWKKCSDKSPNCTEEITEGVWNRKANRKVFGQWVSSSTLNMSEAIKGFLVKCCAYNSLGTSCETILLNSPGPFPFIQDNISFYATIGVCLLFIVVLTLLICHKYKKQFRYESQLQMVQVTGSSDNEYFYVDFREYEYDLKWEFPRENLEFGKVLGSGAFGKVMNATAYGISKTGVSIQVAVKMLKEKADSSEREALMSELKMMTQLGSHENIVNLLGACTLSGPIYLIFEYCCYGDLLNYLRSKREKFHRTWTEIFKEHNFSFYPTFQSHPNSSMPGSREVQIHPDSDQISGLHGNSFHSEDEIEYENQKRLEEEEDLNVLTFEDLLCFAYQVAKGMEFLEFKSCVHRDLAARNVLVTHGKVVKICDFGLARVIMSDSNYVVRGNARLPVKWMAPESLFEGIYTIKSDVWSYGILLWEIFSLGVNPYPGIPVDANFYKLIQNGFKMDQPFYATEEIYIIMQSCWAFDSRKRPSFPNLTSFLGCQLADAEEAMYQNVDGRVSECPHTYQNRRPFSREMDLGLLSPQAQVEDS

[4] = target: T3, Bone morphogenetic protein receptor type-2 (Homo sapiens) (UniProt Q13873); test: Inhibition of recombinant BMPR2 (unknown origin) at 10 uM by DSF assay relative to […]
T3 sequence (whole entry): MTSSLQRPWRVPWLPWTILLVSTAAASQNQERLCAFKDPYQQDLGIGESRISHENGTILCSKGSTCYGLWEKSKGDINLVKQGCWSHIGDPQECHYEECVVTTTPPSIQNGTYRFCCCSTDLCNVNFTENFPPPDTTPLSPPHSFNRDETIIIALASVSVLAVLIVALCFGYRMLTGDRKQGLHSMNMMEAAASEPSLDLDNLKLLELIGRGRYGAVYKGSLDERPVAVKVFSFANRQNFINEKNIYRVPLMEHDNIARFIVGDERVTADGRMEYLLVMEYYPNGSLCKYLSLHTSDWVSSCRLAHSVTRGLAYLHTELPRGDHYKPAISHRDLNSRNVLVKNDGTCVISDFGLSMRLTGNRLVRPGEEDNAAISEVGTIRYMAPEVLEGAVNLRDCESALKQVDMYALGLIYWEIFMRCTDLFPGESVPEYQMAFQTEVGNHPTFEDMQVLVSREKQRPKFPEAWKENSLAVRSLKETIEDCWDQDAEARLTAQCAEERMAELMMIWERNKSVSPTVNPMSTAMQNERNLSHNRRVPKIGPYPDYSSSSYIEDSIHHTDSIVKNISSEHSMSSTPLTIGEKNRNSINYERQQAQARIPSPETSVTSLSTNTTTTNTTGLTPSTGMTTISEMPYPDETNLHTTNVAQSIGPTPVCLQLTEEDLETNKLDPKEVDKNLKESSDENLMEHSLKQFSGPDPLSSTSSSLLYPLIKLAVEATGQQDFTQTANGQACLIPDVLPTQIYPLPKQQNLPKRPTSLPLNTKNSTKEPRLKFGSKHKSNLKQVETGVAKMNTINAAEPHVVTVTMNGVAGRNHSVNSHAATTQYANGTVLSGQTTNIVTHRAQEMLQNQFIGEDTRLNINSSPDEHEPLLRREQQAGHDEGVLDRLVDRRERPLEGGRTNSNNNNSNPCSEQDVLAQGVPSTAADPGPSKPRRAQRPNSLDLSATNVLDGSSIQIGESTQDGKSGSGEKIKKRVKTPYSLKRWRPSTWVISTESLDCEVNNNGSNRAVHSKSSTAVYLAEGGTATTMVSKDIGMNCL

Serine/threonine-protein kinase 24 (Homo sapiens), sequence (Q9Y6E0 whole entry, looked up): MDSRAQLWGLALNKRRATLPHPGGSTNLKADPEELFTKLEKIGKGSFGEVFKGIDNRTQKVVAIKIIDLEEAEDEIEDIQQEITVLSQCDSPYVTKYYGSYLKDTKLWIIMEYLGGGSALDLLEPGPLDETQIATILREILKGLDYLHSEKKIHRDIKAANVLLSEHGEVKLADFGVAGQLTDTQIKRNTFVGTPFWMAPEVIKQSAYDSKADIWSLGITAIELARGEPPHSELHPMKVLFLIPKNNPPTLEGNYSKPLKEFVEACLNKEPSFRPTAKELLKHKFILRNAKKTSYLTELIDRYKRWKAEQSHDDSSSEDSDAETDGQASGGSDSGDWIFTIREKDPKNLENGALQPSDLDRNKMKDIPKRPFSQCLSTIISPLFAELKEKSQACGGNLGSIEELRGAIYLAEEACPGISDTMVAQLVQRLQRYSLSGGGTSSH

## O=C1NCCc2ccc(cc2)Nc2nccc(n2)Nc2cc1[nH]n2
[1]
  inhibition: 44%
[2]
  ΔTm: 3.8 °C
[3]
  inhibition: 4.5%
[4]
  inhibition: 103%
